The nature of test [1]: OD615 S. cerevisiae growth inhibition, permissive medium, pilot counter-assay, permissive growth control for S. cerevisiae lifespan shortening project (AID 705;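 active = growth inhibition above 25% in both replicates, a cutoff set 3 SD above the mean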). The settings on record: OD615, 24 h, at 10 µM, active compounds read high. An outline of the steps: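 Material: engineered DeaD yeast; compound dosing: one dose 10 µM, DMSO 0.25% final; measure: yeast growth inhibition indicated by reduced 24 h OD615; detection: OD615 turbidity read; incubation: cells pre-grown 4 h, then 24 h compound exposure, 30 °C humidified; medium: permissive synthetic complete medium with raffinose and galactose carbon sources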

Test [2] can be described thus: Restrictive medium S. cerevisiae growth inhibition, OD615, pilot screen of yeast lifespan reduction project, restrictive growth control (AID 706;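 active = growth inhibition above a set limit, 3 SD over mean compound inhibition, in both replicates, cut at about 43% in these data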;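 also: modified DeaD lifespan yeast strain shifted to restrictive glucose medium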). The settings on record: OD615, 48 h, at 10 µM, active compounds read high. An outline of the steps: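 material = engineered S. cerevisiae DeaD strain | medium = glucose-based CSMM-D restrictive medium | times = 4 h pre-incubation, 48 h exposure at 30 °C | technique = OD615 absorbance reading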

Test [3] is described as follows: viability gain of MRP-1-high H69AR cells under doxorubicin, pilot screen, MRP-1 activator project, CellTiter-Glo, duplicate (AID 807;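 active = viability increase at or above a cutoff of the median across tested compounds plus 3 SD, cut at about 8.5% in these data, passing the limit was not always enough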;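 also: compound pretreatment 18-22 h then 72 h combined with doxorubicin; 0% = doxorubicin alone and 100% = vehicle without doxorubicin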). The settings on record: H69AR viability with doxorubicin, CellTiter-Glo luminescence; at 10 µM; active compounds read high.
Test [4] is described as follows: growth suppression of beta-catenin knockout HCT116, pilot screen, human colon tumor cells (AID 823).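 Also: 0% = wells killed by 20 µM Hyamine and 100% = untreated DMSO cell wells.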 The settings on record: CellTiter-Glo, 60 h, at 10 µM, active compounds read low. On the technique in general: In ATP-based viability assays light output follows the ATP content of the culture.
Test [5] can be described thus: growth suppression of PTEN-deleted HCT116, pilot screen, cell-based, HCT116 clonal line, CellTiter-Glo (AID 824;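 active = viability at or below 27.92% in each of two runs, the all-compound median minus 4 SD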;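 also: 0% = 20 µM Hyamine control and 100% = vehicle cell control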). The settings on record: 60 h, at 10 µM, active compounds read low.
Test [6] in a line: inhibitors of the yeast RAM network, pilot screen, dse1pr::URA3 reporter, 5-FOA selection (AID 869;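 active = inhibition over a set limit, the all-compound mean plus 3 SD, in both replicate runs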;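 also: 0% = DMSO wells with no growth and 100% = 10 µM 1-NA-PP1 with full growth; RAM network block rescues cells from 5-FOA so hits raise OD615 growth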). The settings on record: S. cerevisiae dse1pr::URA3 5-FOA growth, OD615, 2 d; at 10 µM; active compounds read high; strain carries analog-sensitive mutant Cbk1 kinase.
Test [7] in a line: RAM signaling pathway blockade in yeast – S. cerevisiae, Pdr1DBD-CYC8 efflux-inhibited sensitized strain, primary screen (AID 1298;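 active = RAM network inhibition above 8.4% in each of two replicates, 3 SD over the compound average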;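 also: 0% = DMSO untreated cells without growth and 100% = 10 µM 1-NA-PP1 full growth; higher means more yeast growth rescued from 5-FOA killing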). The settings on record: S. cerevisiae cbk1-as DSE1-URA3 strain, 5-FOA growth OD615, 2 d; at 50 µM; active compounds read high.

A number with no mark means an inactive call. Results filed as inconclusive are left out. Activity calls are given as the source filed them.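 The calls were made as follows, unless noted: active = cell viability at or below a set limit in both duplicate runs, the limit being the all-compound median minus 4 SD (cut at about 23% in these data, passing the limit was not always enough); inconclusive = no clear call, values can overlap the other calls; inactive = the rest.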

By viability is commonly meant a read-out of living cells in per cent, often relative to untreated cells. Usually inhibition stands for the drop in the measured response relative to a control, in per cent. Consider `CCCCNc1ncnc2c1cnn2-c1ccc(C)cc1C`, for which the growth inhibition is 6.55% in test [1] and 9.48% in test [2]. Moreover, in test [3], the viability increase was -3.72%. In addition, the figures for the viability in test [4] and in test [5] were 92.8% and 89.2%, respectively. For the same compound, the inhibition in test [6] was -0.12%. Moreover, in test [7], the RAM network inhibition was 0.27%.

For `CCOC(=O)c1c(C)[nH]c(C(=O)CSc2nnnn2-c2ccccc2)c1C`, the values for the growth inhibition in test [1] and in test [2] were -7.16% and -0.165%, respectively. Moreover, the viability increase in test [3] was -1.88%. Also, the viability in test [4] is 100%; in test [5], 93.4%. Besides, the inhibition in test [6] is 2.31%. For the same compound, the RAM network inhibition in test [7] was 1.57%.

Take `OCCNCCCCCOc1ccc(F)cc1`: the growth inhibition in test [1] is -1.2%; in test [2] it was -16.2%. Besides, the viability increase in test [3] was -1.34%. The viability in test [4] was 96.2%; in test [5] it was 94.5%. In test [6], the inhibition was 2.19%. Also, the RAM network inhibition in test [7] is 0.69%.

As to `C=CCc1cccc2cc(C(=O)N(C)C)c(=O)oc12`, the growth inhibition in test [1] is -7.92%; in test [2] it was -6.08%. In addition, in test [3], the viability increase is -1.06%. Further, the viability in test [4] is 105%; in test [5] it was 93.8%. For the same compound, the inhibition in test [6] is 1.53%. In addition, the RAM network inhibition in test [7] is 2.04%.

As for `CCOC(=O)C1CCN(C(=O)Cn2cc3c(n2)CCC(C)C3)CC1` (stereo unspecified), the growth inhibition in test [1] was -5.55%; in test [2], -0.07%. In test [3], the viability increase was 0.98%. Also, the viability in test [4] is 97.6%; in test [5], 95.6%. Besides, the inhibition in test [6] is 1.87%. In addition, the RAM network inhibition in test [7] was 1.77%.

Regarding `CC(C)c1nc2cc3ccccc3cc2[nH]1`, the growth inhibition in test [1] is -5.02%; in test [2], -20.5%. For the same compound, the viability increase in test [3] was -3.6%. Besides, the viability in test [4] was 73.5%; in test [5], 81.8%. Besides, the inhibition in test [6] was 0.18%. For the same compound, the RAM network inhibition in test [7] was 7.45%.

For `COc1ccc(NC2c3ccccc3C(=O)N2c2cccnc2)cc1Cl` (stereo unspecified), the growth inhibition in test [1] is 4.54%; in test [2], 2.02%. Also, the viability increase in test [3] is -2.35%. Moreover, the viability in test [4] was 89.5%; in test [5], 80.4%. Also, the inhibition in test [6] was 2.27%. Moreover, in test [7], the RAM network inhibition was 0.67%.

With `OC1CCN(c2c3c(nc4cc(-c5cccc(F)c5)nn24)CCCC3)CC1`, the values for the growth inhibition in test [1] and in test [2] were 2.2% and -11.2%, respectively. The viability increase in test [3] was -6.47%. In addition, the results for the viability in test [4] and in test [5] were 73.8% and 65%, respectively. In test [6], the inhibition was 2.02%. In addition, the RAM network inhibition in test [7] was 9.14%.

In the case of `COC(=O)c1ccccc1NC(NC(=O)c1ccco1)C(=O)c1ccc(C)cc1` (stereo unspecified), the growth inhibition in test [1] was -0.235%; in test [2] it was -5.5%. Also, in test [3], the viability increase is -4.41%. The viability in test [4] is 79%; in test [5] it was 70.3%. Further, the inhibition in test [6] was 4.25%. For the same compound, the RAM network inhibition in test [7] is 7.66%.

Regarding `C#CC(C)(C)NC(=O)CSc1nc2c(c(=O)n(C)c(=O)n2C)n1CCCC`, the results for the growth inhibition in test [1] and in test [2] were -15.3% and -13.7%, respectively. Also, the viability increase in test [3] was 1.86%. The viability was 102% in test [4] and 89.4% in test [5]. The inhibition in test [6] was 2.11%. The RAM network inhibition in test [7] is 1.45%.

Regarding `COc1cc(C2C(C(=O)OC(C)C)=C(C)Nc3ncnn32)cc(OC)c1OC` (stereo unspecified), the growth inhibition was -8.66% in test [1] and -10.4% in test [2]. Besides, the viability increase in test [3] was -3.15%. Moreover, the viability was 100% in test [4] and 96.8% in test [5]. For the same compound, the inhibition in test [6] is 1.19%. Further, in test [7], the RAM network inhibition was 1.44%.

As for `Cc1oc2c(c1C(=O)NC(Cc1c[nH]c3ccccc13)C(=O)O)CCCC2` (stereo unspecified), the growth inhibition in test [1] was -8.56%; in test [2] it was -5.62%. Further, the viability increase in test [3] was -3.61%. For the same compound, the values for the viability in test [4] and in test [5] were 100% and 97.6%, respectively. Moreover, in test [6], the inhibition is 1.37%. For the same compound, the RAM network inhibition in test [7] is 0.1%.

For the compound `Cc1cc(NS(=O)(=O)c2ccccc2)c(C)c(Cl)c1O`, the values for the growth inhibition in test [1] and in test [2] were -8.22% and -15.3%, respectively. Moreover, the viability increase in test [3] was -4.31%. The values for the viability in test [4] and in test [5] were 1.97% (active) and 3.14% (active), respectively. For the same compound, in test [6], the inhibition is 2.38%. Besides, the RAM network inhibition in test [7] is 6.4%.

Regarding `CCCc1n[nH]c2c1C(=O)CC(C)(C)C2`, the values for the growth inhibition in test [1] and in test [2] were -9.08% and -9.82%, respectively. Also, the viability increase in test [3] was -1.76%. Moreover, the figures for the viability in test [4] and in test [5] were 95.6% and 102%, respectively. Besides, the inhibition in test [6] was 0.98%. Further, the RAM network inhibition in test [7] is 2.76%.

Turning to `Cc1ccccc1NC(=O)c1ocnc1C`, the growth inhibition in test [1] is -1.01%; in test [2] it was -8.43%. In addition, the viability increase in test [3] is -1.48%. In addition, the viability was 101% in test [4] and 92.3% in test [5]. Also, the inhibition in test [6] was 0.18%. Also, the RAM network inhibition in test [7] is 4.25%.

For `Cc1nn(-c2ccccc2)c(C)c1C(=O)OCC(=O)Nc1ccc2c(c1)OCO2`, the growth inhibition in test [1] was -15.6%; in test [2], -15.7%. In addition, in test [3], the viability increase was -0.97%. The values for the viability in test [4] and in test [5] were 95.3% and 92.9%, respectively. Also, the inhibition in test [6] was 3.68%. Further, the RAM network inhibition in test [7] was 3.09%.

As to `CCC(=O)Nc1c(OC(=O)CC)ccc2c(C)cc(=O)oc12`, the growth inhibition in test [1] is 5.45%; in test [2] it was 4.76%. In test [3], the viability increase is -2.02%. For the same compound, the viability in test [4] is 105%; in test [5], 88.7%. Also, in test [6], the inhibition was 0.835%. In addition, in test [7], the RAM network inhibition is -0.83%.

In the case of `Cc1ccc(-c2nn3c(C)nnc3s2)cc1NC(=O)COc1ccc(Cl)cc1`, the growth inhibition in test [1] is -4.13%; in test [2], 25.3%. For the same compound, the viability increase in test [3] is -1.1%. Moreover, the viability in test [4] is 93.8%; in test [5], 90.8%. Moreover, the inhibition in test [6] is 2.17%. Besides, the RAM network inhibition in test [7] was 6.41%.

The values above are taken from PubChem BioAssay.
